# Active and inactive are the calls of the source. The rule behind the calls is not given here.
# What was measured:
# Pneumocystis carinii [1] = assay: Antimicrobial activity against Pneumocystis carinii infected BALB/c mouse at 1 mg/kg/day, po after 21 days administered 4 weeks postinfection by Giemsa staining method; type: functional, organism-based
# Summary of the method: (§1)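 Female BALB/c mice, 6-8 weeks, immunosuppressed with dexamethasone […] in drinking water, then inoculated transtracheally with 10^6 P. carinii. From 4 weeks post-inoculation, drug given in drinking water for 3 weeks, 10 mice/group, intake monitored. Lung impression smears stained with Giemsa or methenamine silver, read blinded. Graded 0-5 on a log scale; group mean ± SE.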
# Plasmodium berghei [2] = assay: Antimalarial activity Plasmodium berghei KBG-173 infected in Swiss(CD-1) mouse assessed as increase in mean survival time over control at 2 mg/kg, po pretreated 1 day before infection
# Leishmania donovani [3] = assay: Antileishmanial activity against Leishmania donovani HU3 infected in mouse assessed as inhibition of parasites in liver at 0.4 mg/kg/day, po treated for 5 days administered 7 days postinfection measured after 14 days post-infection; type: functional
# Summary of the method: (§2)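 L. donovani HU3 amastigotes, 1 × 10^7 given IV to mice. From day 7 post-infection, dosed orally once daily for 5 days in 0.25% methylcellulose-10% ethanol; reference stibogluconate given SC. Mice killed at day 14 post-infection. Parasite burden counted on liver impression smears against untreated controls. ED50 from linear regression, with 95% confidence limits.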
# Plasmodium berghei [4] = assay: Antimalarial activity against Plasmodium berghei KBG-173 infected in Swiss(CD-1) mouse assessed as mean survival time at 1 mg/kg/day, po treated for 3 days; type: functional
# Summary of the method: (§3)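 CD-1 mice, 5 weeks old, male or female, groups of five, infected with 5 × 10^4 P. berghei KBG-173 parasitized erythrocytes. Drug in 0.5% hydroxyethylcellulose/0.1% Tween 80, given orally once daily on days 3, 4 and 5 post-infection. Parasitemia from blood films on day +6. Read-out also includes increase in mean survival time over controls and survivors at day +34.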
# Plasmodium berghei [5] = assay: Antimalarial activity Plasmodium berghei KBG-173 infected in Swiss(CD-1) mouse assessed as mean survival time at 2 mg/kg, po treated 1 day postinfection; type: functional
# Summary of the method: (§4)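 CD-1 mice, 5 weeks old, male or female, groups of five, infected with 5 × 10^4 P. berghei KBG-173 parasitized erythrocytes. One 2 mg/kg oral dose given on a single day, from day −3 to +2 relative to inoculation. Controls untreated. Read-out is increase in mean survival time over controls and number alive at day +30.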
# Canis familiaris [6] = assay: Toxicity in Beagle dog assessed as increase in methemoglobin level at 1.91 mg/kg/day, po after 2 days; type: organism-based, Canis lupus familiaris; design: route oral; details: in vivo, 48 h
# Summary of the method: (§5)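 Beagle dogs, one male and one female per enantiomer, given 0.64 mg/kg/day (0.5 mg/kg base) orally for 4 days. After a 5-week washout the same dogs received 1.91 mg/kg/day for 4 days. Methemoglobin sampled from days −6 to 36. Each dog's values are mean of duplicate determinations.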
# Canis familiaris [7] = assay: Toxicity in Beagle dog assessed as increase in methemoglobin level at 1.91 mg/kg/day, po; type: organism-based, Canis lupus familiaris; design: route oral; details: in vivo; summary of the method: as §5
# Plasmodium berghei [8] = assay: Antimalarial activity Plasmodium berghei KBG-173 infected in Swiss(CD-1) mouse assessed as mean survival time at 2 mg/kg, po treated at day of infection; type: functional; summary of the method: as §4
# Plasmodium berghei [9] = assay: Antimalarial activity Plasmodium berghei KBG-173 infected in Swiss(CD-1) mouse assessed as mean survival time at 2 mg/kg, po treated 2 day postinfection; type: functional; summary of the method: as §4
# Plasmodium berghei [10] = assay: Antimalarial activity against Plasmodium berghei KBG-173 infected in Swiss(CD-1) mouse assessed as mean survival time at 4 mg/kg/day, po treated for 3 days; type: functional; summary of the method: as §3
# Plasmodium berghei [11] = assay: Antimalarial activity against Plasmodium berghei KBG-173 infected in Swiss(CD-1) mouse assessed as survival at 1 mg/kg/day, po treated for 3 days measured on day 34; type: functional, organism-based; summary of the method: as §3
# Plasmodium berghei [12] = assay: Antimalarial activity Plasmodium berghei KBG-173 infected in Swiss(CD-1) mouse assessed as survival at 2 mg/kg, po treated 2 day postinfection measured on day 30; type: functional, organism-based; design: dose 2 mg/kg; summary of the method: as §4
# Mus musculus = assay: Toxicity in Leishmania donovani HU3 infected mouse at 100 mg/kg/day, po treated for 5 days administered 7 days postinfection; type: organism-based; design: route oral; details: in vivo; summary of the method: as §2
# Plasmodium berghei [13] = assay: Antimalarial activity Plasmodium berghei KBG-173 infected in Swiss(CD-1) mouse assessed as mean survival time at 2 mg/kg, po pretreated 2 days before infection; type: functional; summary of the method: as §4
# Plasmodium berghei [14] = assay: Antimalarial activity against Plasmodium berghei KBG-173 infected in Swiss(CD-1) mouse assessed as survival at 4 mg/kg/day, po treated for 3 days measured on day 34; type: functional, organism-based; summary of the method: as §3
# Plasmodium berghei [15] = assay: Antimalarial activity against Plasmodium berghei KBG-173 infected in Swiss(CD-1) mouse assessed as mean survival time at 0.25 mg/kg/day, po treated for 3 days; type: functional; summary of the method: as §3
# Leishmania donovani [16] = assay: Antileishmanial activity against Leishmania donovani HU3 infected in mouse assessed as inhibition of parasites in liver at 5 mg/kg/day, po treated for 5 days administered 7 days postinfection measured after 14 days post-infection; type: functional; summary of the method: as §2
# Plasmodium berghei [17] = assay: Antimalarial activity Plasmodium berghei KBG-173 infected in Swiss(CD-1) mouse assessed as survival at 2 mg/kg, po pretreated 1 day before infection measured on day 30; type: functional, organism-based; design: dose 2 mg/kg; summary of the method: as §4
# Plasmodium berghei [18] = assay: Antimalarial activity against Plasmodium berghei KBG-173 infected in Swiss(CD-1) mouse assessed as reduction in parasitemia at 4 mg/kg/day, po treated for 3 days measured on day 6; type: functional; design: scale not given: the % may be the effect or the level left; summary of the method: as §3
# Plasmodium berghei [19] = assay: Antimalarial activity Plasmodium berghei KBG-173 infected in Swiss(CD-1) mouse assessed as survival at 2 mg/kg, po treated 1 day postinfection measured on day 30; type: functional, organism-based; design: dose 2 mg/kg; summary of the method: as §4
# Plasmodium berghei [20] = assay: Antimalarial activity Plasmodium berghei KBG-173 infected in Swiss(CD-1) mouse assessed as survival at 2 mg/kg, po pretreated 2 days before infection measured on day 30; type: functional, organism-based; design: dose 2 mg/kg; summary of the method: as §4
# Plasmodium berghei [21] = assay: Antimalarial activity Plasmodium berghei KBG-173 infected in Swiss(CD-1) mouse assessed as mean survival time at 2 mg/kg, po pretreated 3 days before infection; type: functional; summary of the method: as §4
# Pneumocystis carinii [22] = assay: Antimicrobial activity against Pneumocystis carinii infected BALB/c mouse at 0.25 mg/kg/day, po after 21 days administered 4 weeks postinfection by methenamine silver nitrate staining method; type: functional, organism-based; summary of the method: as §1
# Plasmodium berghei [23] = assay: Antimalarial activity Plasmodium berghei KBG-173 infected in Swiss(CD-1) mouse assessed as survival at 2 mg/kg, po treated at day of infection measured on day 30; type: functional, organism-based; design: dose 2 mg/kg; summary of the method: as §4
# Pneumocystis carinii [24] = assay: Antimicrobial activity against Pneumocystis carinii infected BALB/c mouse at 0.25 mg/kg/day, po after 21 days administered 4 weeks postinfection by Giemsa staining method; type: functional, organism-based; summary of the method: as §1
# Canis familiaris [25] = assay: Toxicity in Beagle dog assessed as increase in methemoglobin level at 1.91 mg/kg/day, po after 8 days; type: organism-based, Canis lupus familiaris; design: route oral; details: in vivo, 192 h; summary of the method: as §5
# Plasmodium berghei [26] = assay: Antimalarial activity against Plasmodium berghei KBG-173 infected in Swiss(CD-1) mouse assessed as parasitemia at 1 mg/kg/day, po treated for 3 days measured on day 6
# Canis familiaris [27] = assay: Toxicity in Beagle dog assessed as increase in methemoglobin level at 1.91 mg/kg/day, po after 6 days; type: organism-based, Canis lupus familiaris; design: route oral; details: in vivo, 144 h; summary of the method: as §5
# Pneumocystis carinii [28] = assay: Antimicrobial activity against Pneumocystis carinii infected BALB/c mouse at 5 mg/kg/day, po after 21 days administered 4 weeks postinfection by methenamine silver nitrate staining method; type: functional, organism-based; summary of the method: as §1
# Pneumocystis carinii [29] = assay: Antimicrobial activity against Pneumocystis carinii infected BALB/c mouse at 1 mg/kg/day, po after 21 days administered 4 weeks postinfection by methenamine silver nitrate staining method; type: functional, organism-based; summary of the method: as §1
# Plasmodium berghei [30] = assay: Antimalarial activity against Plasmodium berghei KBG-173 infected in Swiss(CD-1) mouse assessed as survival at 0.25 mg/kg/day, po treated for 3 days measured on day 34; type: functional, organism-based; summary of the method: as §3
# Plasmodium berghei [31] = assay: Antimalarial activity against Plasmodium berghei KBG-173 infected in Swiss(CD-1) mouse assessed as parasitemia at 0.25 mg/kg/day, po treated for 3 days measured on day 6
# Pneumocystis carinii [32] = assay: Antimicrobial activity against Pneumocystis carinii infected BALB/c mouse at 5 mg/kg/day, po after 21 days administered 4 weeks postinfection by Giemsa staining method; type: functional, organism-based; summary of the method: as §1
# Leishmania donovani [33] = assay: Antileishmanial activity against Leishmania donovani HU3 infected in mouse assessed as inhibition of parasites in liver at 10 mg/kg/day, po treated for 5 days administered 7 days postinfection measured after 14 days post-infection; type: functional; summary of the method: as §2
smiles,measurement,setting,value
COc1cc(N[C@@H](C)CCCN)c2nccc(C)c2c1Oc1ccc(Cl)c(Cl)c1.O=C(O)CCC(=O)O,Activity,Pneumocystis carinii [1],Active
same,ΔMST,Plasmodium berghei [2],0.6 days
same,inhibition in vivo at 0.4 mg/kg/day,Leishmania donovani [3],41.2%
same,MST,Plasmodium berghei [4],6 days
same,MST,Plasmodium berghei [5],0 days
same,Activity,Canis familiaris [6],Toxic
same,Activity,Canis familiaris [7],Toxic
same,MST,Plasmodium berghei [8],3.4 days
same,MST,Plasmodium berghei [9],1.2 days
same,MST,Plasmodium berghei [10],11 days
same,Activity,Plasmodium berghei [11],Active
same,Activity,Plasmodium berghei [12],Active
same,Activity,Mus musculus,Toxic
same,MST,Plasmodium berghei [13],0 days
same,Activity,Plasmodium berghei [14],Active
same,MST,Plasmodium berghei [15],0 days
same,inhibition in vivo at 5 mg/kg/day,Leishmania donovani [16],65%
same,Activity,Plasmodium berghei [17],Active
same,Activity,Plasmodium berghei [18],1.1%
same,Activity,Plasmodium berghei [19],Active
same,Activity,Plasmodium berghei [20],Active
same,MST,Plasmodium berghei [21],0 days
same,Activity,Pneumocystis carinii [22],Active
same,Activity,Plasmodium berghei [23],Active
same,Activity,Pneumocystis carinii [24],Active
same,Activity,Canis familiaris [25],Toxic
same,Activity,Plasmodium berghei [26],27.4%
same,Activity,Canis familiaris [27],Toxic
same,Activity,Pneumocystis carinii [28],Active
same,Activity,Pneumocystis carinii [29],Active
same,Activity,Plasmodium berghei [30],Active
same,Activity,Plasmodium berghei [31],28.2%
same,Activity,Pneumocystis carinii [32],Active
same,inhibition in vivo at 10 mg/kg/day,Leishmania donovani [33],99.6%
